Data set [1] deals with Trypanosoma cruzi. Kind of data set: Antitrypanosomal activity against amastigote stage of Trypanosoma cruzi Tulahuen infected in rat L6 cells assessed as parasite growth inhibition after 96 hrs by beta-galactosidase reporter gene assay. The data set is classed as functional, organism-based. As to conditions: L6, 96 h. On the technique in general: A reporter such as luciferase makes a cellular process visible.

Data set [2] in a line: Solubility of the compound in phosphate buffer saline. The format is physicochemical.
Data set [3] has as its system Trypanosoma cruzi. Briefly: Antitrypanosomal activity against Trypanosoma cruzi Tulahuen infected in mouse NIH/3T3 cells assessed as multimode parasite growth inhibition after 4 days by beta-galactosidase reporter gene assay. The format is functional, organism-based. The following applies: NIH3T3, 96 h. The gist of the method: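 Recombinant Tulahuen T. cruzi stably expressing a beta-galactosidase reporter, cocultured with mouse NIH/3T3 fibroblast host cells. Compounds added to host cells before infection with parasites; growth inhibition read by reporter; IC50 in nM.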

Data set [4] is described as follows: Metabolic stability in mouse microsomes assessed as compound remaining at 1 uM after 1 hr. The data set is classed as ADME, Microsome. As to conditions: read-out: Stability. The method in brief: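 Mouse liver microsomes incubated 1 h with compound at 1 μM; result expressed as percent of compound remaining.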
A short description of data set [5]: Plasma protein binding in human. The format is ADME, cell-free. The following applies: read-out: PPB (converted).
In data set [6] the test system is Trypanosoma cruzi. Kind of data set: Trypanocidal activity against Trypanosoma cruzi CA-I/72 infected in BESM cells assessed as parasite re-emergence at 40 nM treated for 29 days measured after 36 days. The data set is classed as functional, organism-based. The gist of the method:
(§1)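 T. cruzi-infected bovine embryo skeletal muscle (BESM) cells treated with varying compound concentrations for 20 or 29 days, compound refreshed every other day, then followed up to 36 days post-treatment. Trypomastigote emergence into medium checked visually daily through treatment and post-treatment phases; no re-emergence taken as trypanocidal, delayed emergence as trypanostatic.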

In data set [7] the test system is Trypanosoma cruzi. Briefly: Trypanocidal activity against Trypanosoma cruzi CA-I/72 infected in BESM cells assessed as parasite re-emergence at 40 nM measured over 29 days of drug treatment. The data set is classed as functional, organism-based. The method in brief:
as §1

Data set [8] can be described thus: Fraction unbound in human plasma. The data set is classed as ADME, cell-free.
Data set [9] has as its system Trypanosoma cruzi. Kind of data set: Trypanocidal activity against Trypanosoma cruzi CA-I/72 infected in BESM cells assessed as parasite re-emergence at 370 nM measured over 29 days of drug treatment. The data set is classed as functional, organism-based. The method in brief: as §1
In data set [10] the test system is Trypanosoma cruzi. Kind of data set: Trypanocidal activity against Trypanosoma cruzi CA-I/72 infected in BESM cells assessed as parasite re-emergence at 370 nM treated for 29 days measured after 36 days. The data set is classed as functional, organism-based. The gist of the method:
as §1

The subject of another data set is Plasma. Briefly: Metabolic stability in human plasma. The data set is classed as ADME, cell-free.
The test system of data set [11] is Trypanosoma cruzi. Kind of data set: Trypanocidal activity against Trypanosoma cruzi CA-I/72 infected in BESM cells assessed as parasite re-emergence at 6.6 uM measured over 20 days of drug treatment. The data set is classed as functional, organism-based. The method in brief:
as §1

Data set [12] deals with Trypanosoma cruzi. Kind of data set: Trypanocidal activity against Trypanosoma cruzi CA-I/72 infected in BESM cells assessed as parasite re-emergence at 6.6 uM treated for 20 days measured after 37 days. The format is functional, organism-based. The gist of the method:
as §1

Data set [13] concerns Trypanosoma cruzi. Briefly: Trypanocidal activity against Trypanosoma cruzi CA-I/72 infected in BESM cells assessed as parasite re-emergence at 740 nM treated for 20 days measured after 37 days. The format is functional, organism-based. The gist of the method:
as §1

Data set [14] deals with Trypanosoma cruzi. Kind of data set: Trypanocidal activity against Trypanosoma cruzi CA-I/72 infected in BESM cells assessed as parasite re-emergence at 740 nM measured over 20 days of drug treatment. The data set is classed as functional, organism-based. The method in brief: as §1
Data set [15] relates to Trypanosoma cruzi. Briefly: Trypanocidal activity against Trypanosoma cruzi CA-I/72 infected in BESM cells assessed as parasite re-emergence at 250 nM measured over 20 days of drug treatment. The format is functional, organism-based. The gist of the method:
as §1

Data set [16] deals with Trypanosoma cruzi. Briefly: Trypanocidal activity against Trypanosoma cruzi CA-I/72 infected in BESM cells assessed as parasite re-emergence at 250 nM treated for 20 days measured after 4 days. The format is functional, organism-based. The method in brief:
as §1

As a reminder, the IC50 is the midpoint of a concentration-inhibition curve. A word on the solubility: it is how much of the substance goes into solution per volume.

Structures are written as SMILES. In brackets after ≈: the same amount, converted by molar mass. Activity calls are given as the source filed them. The calls are words filed in the database; no cut-off is given here.

Take `C[C@H]1CN([C@@H](C)CO)C(=O)c2cccc(NC(=O)c3ccncc3)c2O[C@@H]1CN(C)Cc1ccc(Cl)c(Cl)c1`: the results for the IC50 with Trypanosoma cruzi [1] and in the data set on Trypanosoma cruzi [3] were 83 nM and less than 1 nM, respectively. The compound also came in with a solubility in data set [2] of 64 µM (≈ 36.6 µg/mL).
`C[C@H](CO)N1C[C@H](C)[C@@H](CN(C)Cc2ccc(Oc3ccccc3)cc2)Oc2c(NC(=O)c3ccncc3)cccc2C1=O`: the IC50 in the data set on Trypanosoma cruzi [1] amounted to 31 nM; in the data set on Trypanosoma cruzi [3] it was 2 nM. In data set [4], the remaining at 1 h, 1 µM came out at 70%. The solubility in data set [2] came to 2 µM (≈ 1.19 µg/mL). In addition, in [5], the fraction unbound is 0.01.
Take `CC(C)N1C[C@H](C)[C@@H](CN(C)Cc2ccc(Oc3ccccc3)cc2)Oc2c(NC(=O)c3ccncc3)cccc2C1=O`: the IC50 in the data set with Trypanosoma cruzi [1] was determined as 288 nM; in the data set with Trypanosoma cruzi [3], 1 nM.
In the same order, the values of `CC(C)N1C[C@H](C)[C@@H](CN(C)Cc2ccc(Cl)cc2)Oc2c(NC(=O)c3ccncc3)cccc2C1=O` are 61 nM and 1 nM.
`C[C@@H]1CN([C@@H](C)CO)C(=O)c2cccc(NC(=O)c3ccncc3)c2O[C@H]1CN(C)Cc1ccc(Oc2ccccc2)cc1`: the IC50 in the data set on Trypanosoma cruzi [1] came to 24 nM; with Trypanosoma cruzi [3] it was 1 nM. Besides, the outcome in the data set on Trypanosoma cruzi [6] and in the data set with Trypanosoma cruzi [7] was Active. The remaining at 1 h, 1 µM in data set [4] is 2%. Besides, the concentration in solution in data set [2] (solubility) came to 1 µM (≈ 0.595 µg/mL). For the same compound, in data set [5], the fraction unbound was 0.01.
Turning to `C[C@@H]1CN([C@H](C)CO)C(=O)c2cccc(NC(=O)c3ccncc3)c2O[C@@H]1CN(C)Cc1ccc(Oc2ccccc2)cc1`, the fraction unbound in [8] and in data set [5] was 0.05 throughout. Also, the IC50 was 1200 nM in the data set on Trypanosoma cruzi [1] and 260 nM with Trypanosoma cruzi [3]. Further, the remaining at 1 h, 1 µM in [4] was less than 1%. In data set [2], this compound had a solubility of 86 µM (≈ 51.1 µg/mL).
In the case of `C[C@@H]1CN([C@H](C)CO)C(=O)c2cccc(NC(=O)c3ccncc3)c2O[C@H]1CN(C)Cc1ccc(Oc2ccccc2)cc1`, the IC50 in the data set on Trypanosoma cruzi [1] came out at 22 nM; in the data set with Trypanosoma cruzi [3], 5 nM. Besides, the result with Trypanosoma cruzi [6] and in the data set on Trypanosoma cruzi [7] was Active. In addition, the remaining at 1 h, 1 µM in data set [4] is 1%. Besides, the solubility in data set [2] turned out to be 1 µM (≈ 0.595 µg/mL). Further, the fraction unbound in data set [5] is 0.01.
As for `C[C@H]1CN([C@@H](C)CO)C(=O)c2cccc(NC(=O)c3ccncc3)c2O[C@@H]1CN(C)Cc1ccncc1`, in data set [2], the concentration in solution (solubility) came to 100 µM (≈ 50.4 µg/mL). In addition, in the data set on Trypanosoma cruzi [3], the 50% inhibitory concentration (IC50) was more than 32000 nM.
Turning to `C[C@H]1CN([C@@H](C)CO)C(=O)c2cccc(NC(=O)c3ccncc3)c2O[C@@H]1CN(C)Cc1ccc(C(F)(F)F)cc1`, the IC50 turned out to be 422 nM with Trypanosoma cruzi [1] and 13 nM in the data set on Trypanosoma cruzi [3].
As to `C[C@@H]1CN([C@@H](C)CO)C(=O)c2cccc(NC(=O)c3ccncc3)c2O[C@@H]1CN(C)Cc1ccc(Oc2ccccc2)cc1`, the fraction unbound in data set [8] and in data set [5] was 0.05 throughout. Further, the IC50 was 670 nM with Trypanosoma cruzi [1] and 450 nM in the data set on Trypanosoma cruzi [3]. For the same compound, the remaining at 1 h, 1 µM in data set [4] was less than 1%. The concentration in solution in data set [2] (solubility) was 87 µM (≈ 51.7 µg/mL).
Take `C[C@H](CO)N1C[C@H](C)[C@H](CN(C)Cc2ccc(Oc3ccccc3)cc2)Oc2c(NC(=O)c3ccncc3)cccc2C1=O`: the result with Trypanosoma cruzi [9] and in the data set on Trypanosoma cruzi [10] was Active. Further, the results for the IC50 in the data set with Trypanosoma cruzi [1] and in the data set on Trypanosoma cruzi [3] were 75 nM and 16 nM, respectively. Further, the remaining at 1 h, 1 µM in data set [4] was less than 1%. For the same compound, in the data set on Plasma, the Stability entry is on record as “Unstable”. For the same compound, the solubility in [2] is 98 µM (≈ 58.3 µg/mL).
For `C[C@H]1CN([C@@H](C)CO)C(=O)c2cccc(NC(=O)c3ccncc3)c2O[C@H]1CN(C)Cc1ccc(Oc2ccccc2)cc1`, the fraction unbound in data set [8] and in data set [5] was 0.05 each time. Moreover, the concentration for half-maximal inhibition (IC50) in the data set on Trypanosoma cruzi [1] is 59 nM; in the data set on Trypanosoma cruzi [3], 23 nM. Also, the outcome with Trypanosoma cruzi [6] and in the data set on Trypanosoma cruzi [7] was Active. Besides, in data set [4], the remaining at 1 h, 1 µM is less than 1%. The same compound showed a solubility in data set [2] of 93 µM (≈ 55.3 µg/mL).
Regarding `O=C(Cn1ccnc1[N+](=O)[O-])NCc1ccccc1`, the result with Trypanosoma cruzi [11] and in the data set with Trypanosoma cruzi [12] was Active.
On to `C[C@H]1CN([C@@H](C)CO)C(=O)c2cccc(NC(=O)c3ccncc3)c2O[C@@H]1CN(C)Cc1ccc(Oc2ccccc2)cc1`, for which the result with Trypanosoma cruzi [13], in the data set on Trypanosoma cruzi [14], in the data set with Trypanosoma cruzi [6] and in the data set on Trypanosoma cruzi [7] was Active. The values for the IC50 in the data set on Trypanosoma cruzi [1] and in the data set with Trypanosoma cruzi [3] were 16 nM and 1 nM, respectively. Moreover, the remaining at 1 h, 1 µM in data set [4] amounted to 77%. This compound also had a solubility in [2] of 1 µM (≈ 0.595 µg/mL). For the same compound, the fraction unbound in [5] was 0.01. The outcome in the data set on Trypanosoma cruzi [15] and in the data set with Trypanosoma cruzi [16] was inactive.
The compound `C[C@H]1CN([C@@H](C)CO)C(=O)c2cccc(NC(=O)c3ccncc3)c2O[C@@H]1CN(C)Cc1ccccc1` displayed a solubility in data set [2] of 100 µM (≈ 50.3 µg/mL). Besides, the IC50 with Trypanosoma cruzi [3] stood at 12 nM.
Take `C[C@H]1CN([C@@H](C)CO)C(=O)c2cccc(NC(=O)c3ccncc3)c2O[C@@H]1CN(C)Cc1c(Cl)cccc1Cl`: the IC50 in the data set with Trypanosoma cruzi [3] was determined as 445 nM.
